Laboratory results from ChEMBL document CHEMBL1146216, “Synthesis and biological activity of a gemcitabine phosphoramidate prodrug” (J Med Chem, 2007).
pIC50: −log10 of the molar value.

Experiments:
[1] = Growth inhibition of AG6000 cells by SRB assay; assay type: functional, cell-based; conditions: Homo sapiens
Summary of the method: (§1)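 Cells seeded at 5000/well and exposed to a range of drug concentrations for 72 h at 37 °C, 5% CO2, then read by SRB. A2780 and its dCK-deficient variant AG6000 were grown in DMEM; A549, H292 and H460 in RPMI; both media had 10% FCS and 20 mM HEPES. OD was read at 540 or 492 nm. Relative growth = (ODtreated − ODzero)/(ODcontrol − ODzero) × 100%, with ODzero taken at drug addition.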

[2] = Growth inhibition of AG6000 cells by SRB assay in presence of dipyridamole; assay type: functional, cell-based; conditions: Homo sapiens
Summary of the method: (§2)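 SRB growth assay run with the nucleoside transport inhibitor dipyridamole at 1 µM final. Cells were seeded at 5000/well and exposed to a range of drug concentrations for 72 h at 37 °C, 5% CO2. Media: DMEM for A2780 and the dCK-deficient AG6000; RPMI for A549, H292 and H460; each with 10% FCS and 20 mM HEPES. Relative growth was calculated against ODzero and untreated controls.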

A549 [3] = test: Growth inhibition of A549 cells by SRB assay in presence of dipyridamole; assay type: functional, cell-based; conditions: Homo sapiens; summary of the method: as §2
NCI-H460 [4] = test: Growth inhibition of H460 cells by SRB assay in presence of dipyridamole; assay type: functional, cell-based; conditions: Homo sapiens; summary of the method: as §2
A2780 [5] = test: Growth inhibition of A2780 cells by SRB assay; assay type: functional, cell-based; conditions: Homo sapiens; summary of the method: as §1
CCRF-CEM [6] = test: Growth inhibition of CEM cells by MTT assay; conditions: Homo sapiens
SW1573 [7] = test: Growth inhibition of SW1573 cells by SRB assay in presence of dipyridamole; assay type: functional, cell-based; conditions: Homo sapiens
Summary of the method: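 SW1573 cells cultured in DMEM, 10% FCS, 20 mM HEPES, 37 °C, 5% CO2. Plated at 5000 cells/well and given graded drug concentrations with the nucleoside transport inhibitor dipyridamole at 1 µM final, for 72 h. SRB read-out at OD 540 or 492 nm. Growth is expressed relative to time-zero and untreated wells.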

[8] = Growth inhibition of H292 cells by SRB assay; assay type: functional, cell-based; conditions: Homo sapiens, NCI-H292; summary of the method: as §1
NCI-H460 [9] = test: Growth inhibition of H460 cells by SRB assay; assay type: functional, cell-based; conditions: Homo sapiens; summary of the method: as §1
A2780 [10] = test: Growth inhibition of A2780 cells by SRB assay in presence of dipyridamole; assay type: functional, cell-based; conditions: Homo sapiens; summary of the method: as §2
CCRF-CEM [11] = test: Growth inhibition of dCK deficient CEM cells by MTT assay in presence of dipyridamole; conditions: Homo sapiens
[12] = Growth inhibition of H292 cells by SRB assay in presence of dipyridamole; assay type: functional, cell-based; conditions: Homo sapiens, NCI-H292; summary of the method: as §2
SW1573 [13] = test: Growth inhibition of SW1573 cells by SRB assay; assay type: functional, cell-based; conditions: Homo sapiens
Summary of the method: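 SW1573 NSCLC cells grown in DMEM with 10% FCS and 20 mM HEPES at 37 °C, 5% CO2. Seeded at 5000 cells/well and exposed to a range of drug concentrations for 72 h, then SRB assay. OD read at 540 or 492 nm. Relative growth = (ODtreated − ODzero)/(ODcontrol − ODzero) × 100%, with ODzero taken at drug addition.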

A549 [14] = test: Growth inhibition of A549 cells by SRB assay; assay type: functional, cell-based; conditions: Homo sapiens; summary of the method: as §1
CCRF-CEM [15] = test: Growth inhibition of dCK deficient CEM cells by MTT assay; conditions: Homo sapiens
CCRF-CEM [16] = test: Growth inhibition of CEM cells by MTT assay in presence of dipyridamole; conditions: Homo sapiens

pIC50 (A549 [3]): 6.65
pIC50 (NCI-H460 [4]): 6.99
pIC50 (A2780 [5]): 8.82
pIC50 (CCRF-CEM [6]): 6.89
pIC50 (SW1573 [7]): 6.56
pIC50 (NCI-H460 [9]): 8.00
pIC50 (A2780 [10]): 7.82
pIC50 (CCRF-CEM [11]): 4.00
pIC50 (SW1573 [13]): 7.80
pIC50 (A549 [14]): 7.85
pIC50 (CCRF-CEM [15]): 4.30
pIC50 (CCRF-CEM [16]): 6.00
SMILES: Nc1ccn([C@@H]2O[C@H](CO)[C@@H](O)C2(F)F)c(=O)n1 [GEMCITABINE]
pIC50 [1]: 4.70
pIC50 [2]: 4.70
pIC50 [8]: 7.89
pIC50 [12]: 6.68
